# Reference: ChEMBL document CHEMBL4152354, “A reusable magnetic nickel nanoparticle based catalyst for the aqueous synthesis of diverse heterocycles and their evaluation as potential anti-bacterial agent” (2018)
# Experiments:
# Assay type in all cases: functional
# Streptococcus pyogenes = assay: Antibacterial activity against Streptococcus pyogenes MTCC 1925 assessed as zone of inhibition at 100 uL after 24 hrs by agar well-diffusion method
# Outline: (§1)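 Mueller-Hinton agar plates swabbed with a bacterial suspension adjusted to 1.5×10^8 CFU/ml. Each 5 mm well received 100 µl of compound, and plates were incubated at 37°C for 24 h. Chloramphenicol (30 mcg) was the positive control and DMSO the negative control. Inhibition zones around wells were measured manually, in triplicate.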
# Salmonella enterica = assay: Antibacterial activity against Salmonella enterica MTCC 735 assessed as zone of inhibition at 100 uL after 24 hrs by agar well-diffusion method
# Escherichia coli = assay: Antibacterial activity against Escherichia coli MTCC 730 assessed as zone of inhibition at 100 uL after 24 hrs by agar well-diffusion method; outline: as §1
# Bacillus cereus [1] = assay: Antibacterial activity against Bacillus cereus MTCC 430 assessed as zone of inhibition at 100 uL after 24 hrs by agar well-diffusion method; outline: as §1
# Klebsiella pneumoniae [2] = assay: Antibacterial activity against Klebsiella pneumoniae MTCC 109 assessed as zone of inhibition at 100 uL after 24 hrs by agar well-diffusion method; outline: as §1
# Bacillus cereus [3] = assay: Antibacterial activity against Bacillus cereus MTCC 430 after 18 hrs by TTC staining based broth microdilution method; conditions: MTCC 430, 18 h
# Outline: (§2)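 Broth microdilution in Mueller-Hinton broth. 50 µl of inoculum from a 0.5 McFarland suspension was added to 50 µl of compound, giving final concentrations of 0.024–400 mg/ml in DMSO. Sealed plates were incubated at 37°C for 18 h, then 50 µl of 0.5% TTC was added for 1 h in the dark. MIC was the lowest concentration with no visible growth (well stays clear). Triplicate; mean ± SD.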
# Klebsiella pneumoniae [4] = assay: Antibacterial activity against Klebsiella pneumoniae MTCC 109 after 18 hrs by TTC staining based broth microdilution method; conditions: MTCC 109, 18 h; outline: as §2
Compound,inhibition zone (IZ) (Streptococcus pyogenes) [mm],inhibition zone (IZ) (Salmonella enterica) [mm],inhibition zone (IZ) (Escherichia coli) [mm],inhibition zone (IZ) (Bacillus cereus [1]) [mm],inhibition zone (IZ) (Klebsiella pneumoniae [2]) [mm],MIC (Bacillus cereus [3]) [mg/L],MIC (Klebsiella pneumoniae [4]) [mg/L]
CCOc1ccc(C(c2c(O)c3ccccc3oc2=O)c2c(O)c3ccccc3oc2=O)cc1,20,11,13,12,19,3120,780
O=c1oc2ccccc2c(O)c1C(c1ccc(Cl)cc1)c1c(O)c2ccccc2oc1=O,24,10,23,19,25,390,190
O=c1oc2ccccc2c(O)c1C(c1ccccc1)c1c(O)c2ccccc2oc1=O,23,10,17,20,21,190,190
O=c1oc2ccccc2c(O)c1C(c1ccco1)c1c(O)c2ccccc2oc1=O,18,11,15,14,17,3120,780
CC1(C)CC(=O)C(C(C2=C(O)CC(C)(C)CC2=O)c2ccccc2)=C(O)C1,0,0,0,0,0,,
O=c1oc2ccccc2c(O)c1C(c1ccccc1Cl)c1c(O)c2ccccc2oc1=O,22,10,18,11,24,3120,190
CC1(C)CC(=O)C(C(C2=C(O)CC(C)(C)CC2=O)c2ccc([N+](=O)[O-])cc2)=C(O)C1,0,0,0,15,14,,
O=c1oc2ccccc2c(O)c1C(c1ccc(O)cc1)c1c(O)c2ccccc2oc1=O,10,10,10,10,10,6250,3120
O=c1oc2ccccc2c(O)c1C(c1ccc([N+](=O)[O-])cc1)c1c(O)c2ccccc2oc1=O,15,11,13,16,19,780,390
COc1ccc(C(c2c(O)c3ccccc3oc2=O)c2c(O)c3ccccc3oc2=O)cc1OC,13,10,15,16,18,780,780
COc1ccc(C(c2c(C)[nH][nH]c2=O)C2C(=O)NC(=O)NC2=O)cc1OC (configuration not stated),17,10,16,15,21,780,390
COc1cc(C(C2=C(O)CC(C)(C)CC2=O)C2=C(O)CC(C)(C)CC2=O)cc(OC)c1OC,0,0,0,0,0,,
Cc1ccc(C(C2=C(O)CC(C)(C)CC2=O)C2=C(O)CC(C)(C)CC2=O)cc1,0,0,0,0,0,,
CCC(C1=C(O)CC(C)(C)CC1=O)C1=C(O)CC(C)(C)CC1=O,0,0,0,0,0,,
Cc1[nH][nH]c(=O)c1C(c1cccc(F)c1)C1C(=O)NC(=O)NC1=O (configuration not stated),15,11,15,15,20,780,390
COc1ccc(C(c2c(C)[nH][nH]c2=O)C2C(=O)NC(=O)NC2=O)cc1 (configuration not stated),13,11,14,14,11,6250,3120
